Data taken from ChEMBL document CHEMBL3085758, “A stereoselective approach to peptidomimetic BACE1 inhibitors” (Eur J Med Chem, 2013).

Tests used:
[1] = target: T1, Beta-secretase 1 (Homo sapiens, UniProt P56817); assay: Inhibition of human recombinant BACE1 using [acetyl-C(W8044Eu)-EVNLDAEFK-QSY7] as substrate by TR-FRET assay
How it was run: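 Enzyme (6 nM) incubated with 200 nM europium-labelled TR-FRET substrate in 50 mM NaOAc, 0.005% Triton X-100, pH 4.5; inhibitors in 3.3% DMSO. Time-resolved fluorescence read at excitation 330 nm, emission 615 nm; IC50 from concentration-response curves, mean of at least 3 experiments.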

[2] = target: T1, Beta-secretase 1; assay: Inhibition of BACE1 in HEK293 cells expressing APP NFEV and APP K612V mutant assessed as generation of EV40/EV42 by electrochemiluminescence assay; format: cell-based
How it was run: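 HEK293 cells carrying a proprietary APP construct with modified BACE cleavage sequence (NFEV) and K612V alpha-site mutation. Compounds started at […], then 3-fold dilutions (10 points). IC50 determined against generation of sAPPb NF and EV40 and EV42 peptides. Run at Merck RL.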

[3] = target: T1, Beta-secretase 1; assay: Inhibition of BACE1 in human SH-SY5Y cells expressing APP NFEV and wild-type alpha cleavage site assessed as generation of EV40/EV42 by electrochemiluminescence assay; format: cell-based
How it was run: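 SHSY5Y cells expressing APP NFEV with wild-type alpha-cleavage site. Compounds started at […], then 3-fold dilutions (10 points). IC50 determined against generation of sAPPb NF and EV40 and EV42 peptides. Run at Merck RL.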

[4] = target: T1, Beta-secretase 1; assay: Selectivity ratio of IC50 for BACE1 in human SH-SY5Y cells to IC50 for BACE1 in HEK293 cells; format: cell-based

T1 sequence (P56817 whole entry): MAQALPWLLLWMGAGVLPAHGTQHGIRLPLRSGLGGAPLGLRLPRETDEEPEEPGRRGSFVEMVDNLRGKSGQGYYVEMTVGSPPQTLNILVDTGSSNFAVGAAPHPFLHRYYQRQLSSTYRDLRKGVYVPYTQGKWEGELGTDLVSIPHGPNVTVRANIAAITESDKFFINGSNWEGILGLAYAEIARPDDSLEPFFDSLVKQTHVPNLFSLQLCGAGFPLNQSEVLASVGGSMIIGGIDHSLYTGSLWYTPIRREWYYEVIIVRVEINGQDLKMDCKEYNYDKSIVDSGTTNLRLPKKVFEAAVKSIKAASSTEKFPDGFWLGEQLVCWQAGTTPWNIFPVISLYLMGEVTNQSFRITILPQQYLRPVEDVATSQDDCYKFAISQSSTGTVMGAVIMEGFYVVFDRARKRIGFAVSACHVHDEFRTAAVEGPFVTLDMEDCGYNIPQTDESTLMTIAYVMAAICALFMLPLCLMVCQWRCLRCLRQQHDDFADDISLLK

SMILES | IC50 ([1]; read-out: IC50) [µM] | also measured
CC(C)(C)OC(=O)N1CCN(c2cccc(C=O)c2NC(=O)[C@@H](NC(=O)OCc2ccccc2)c2ccccc2)CC1 | 14.3 | –
CC(C)(C)OC(=O)N(C[C@H](O)c1cccc(NC(=O)[C@@H](NC(=O)OCc2ccccc2)c2ccccc2)c1)[C@H](CO)c1ccccc1 | 9.2 | –
CC(C)(C)OC(=O)N(Cc1ccccc1)C[C@H](O)c1cccc(NC(=O)c2cccc3ccccc23)c1 | 4.9 | IC50 [2]: > 7 µM; IC50 [3]: 11 µM
O=C(N[C@H](C(=O)Nc1cccc([C@@H](O)CN[C@H](CO)Cc2ccccc2)c1)c1ccccc1)OCc1ccccc1 | 7.5 | –
CC(C)(C)OC(=O)N(Cc1ccccc1)C[C@@H](O)c1cccc(NC(=O)[C@@H](NC(=O)OCc2ccccc2)c2ccccc2)c1 | 5.2 | –
O=C1Nc2c(N3CCNCC3)ccc(-c3ccccc3)c2C=N[C@H]1c1ccccc1 | – | IC50 [1]: Not Active
CC(C)(C)OC(=O)N(Cc1ccccc1)C[C@H](O)c1ccc(C(=O)c2ccccc2)c(NC(=O)[C@@H](NC(=O)OCc2ccccc2)c2ccccc2)c1 | 14.9 | –
CC(C)(C)OC(=O)N(Cc1ccccc1)C[C@H](O)c1ccc(C(=O)c2ccccc2)c(NC(=O)[C@H](NC(=O)OCc2ccccc2)c2ccccc2)c1 | 18.1 | –
CC(C)(C)OC(=O)N1CCN(c2ccc(-c3ccccc3)c3c2NC(=O)[C@H](c2ccccc2)N=C3)CC1 | 12.8 | –
CC(C)(C)OC(=O)N1CCN(c2ccc(-c3ccccc3)c3c2NC(=O)[C@H](c2ccccc2)NC3)CC1 | – | IC50 [1]: Not Active
CC(C)(C)OC(=O)N1CCN(c2ccc(-c3ccccc3)c(C=O)c2NC(=O)[C@@H](NC(=O)OCC2c3ccccc3-c3ccccc32)c2ccccc2)CC1 | 14.8 | –
CC(C)(C)OC(=O)N(Cc1ccccc1)C[C@@H](O)c1cccc(NC(=O)[C@H](NC(=O)OCc2ccccc2)c2ccccc2)c1 | 4.7 | IC50 [2]: > 10 µM; IC50 [3]: > 100 µM; Ratio IC50 [4]: 10
CC(C)(C)OC(=O)N(C[C@H](O)c1cccc(NC(=O)[C@@H](NC(=O)OCc2ccccc2)c2ccccc2)c1)[C@H](CO)Cc1ccccc1 | 6.4 | –
CC(C)(C)OC(=O)N1CCN(c2cccc3c2NC(=O)[C@H](c2ccccc2)N=C3)CC1 | – | IC50 [1]: Not Active
